From ChEMBL document CHEMBL1136274 (Bioorg Med Chem Lett, 2003) come the findings set out here.

Assay [1] addresses T1, Sphingosine 1-phosphate receptor 4 (Homo sapiens, UniProt O95977).
T1 sequence (O95977 whole entry): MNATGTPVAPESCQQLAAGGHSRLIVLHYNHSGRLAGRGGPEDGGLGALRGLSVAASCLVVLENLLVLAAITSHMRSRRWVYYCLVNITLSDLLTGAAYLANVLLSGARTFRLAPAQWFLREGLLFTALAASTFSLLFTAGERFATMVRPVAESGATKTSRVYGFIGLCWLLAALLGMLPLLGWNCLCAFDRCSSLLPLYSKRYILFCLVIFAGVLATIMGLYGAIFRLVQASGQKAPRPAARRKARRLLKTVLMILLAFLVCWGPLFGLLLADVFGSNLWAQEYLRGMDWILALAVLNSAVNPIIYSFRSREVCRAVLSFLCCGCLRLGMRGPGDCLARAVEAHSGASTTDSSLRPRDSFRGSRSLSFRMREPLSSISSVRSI
Nature of the assay: In vitro binding affinity towards human Sphingosine 1-phosphate receptor 4 expressed in HEK293T cells using [gamma-35S]-GTP as radioligand. Type of assay: cell-based, HEK-293T.

The target of assay [2] is T2, Sphingosine 1-phosphate receptor 3 (Homo sapiens, UniProt Q99500). Nature of the assay: In vitro binding affinity towards human Sphingosine 1-phosphate receptor 3 expressed in HEK293T cells using [gamma-35S]-GTP as radioligand; Not active. Type of assay: cell-based. The note with it: hek-293t.
T2 sequence (Q99500 whole entry): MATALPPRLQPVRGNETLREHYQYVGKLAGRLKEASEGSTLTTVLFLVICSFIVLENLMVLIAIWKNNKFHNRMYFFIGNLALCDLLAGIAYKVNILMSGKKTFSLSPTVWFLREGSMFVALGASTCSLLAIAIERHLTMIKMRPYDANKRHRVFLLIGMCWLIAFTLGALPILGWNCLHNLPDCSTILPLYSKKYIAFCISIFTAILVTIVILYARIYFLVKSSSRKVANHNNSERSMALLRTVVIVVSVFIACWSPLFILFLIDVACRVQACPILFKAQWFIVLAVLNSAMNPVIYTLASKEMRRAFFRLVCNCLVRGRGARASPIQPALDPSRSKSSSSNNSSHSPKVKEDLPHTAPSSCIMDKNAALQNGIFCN
For assay [3], the target named is T3, Sphingosine 1-phosphate receptor 1 (Homo sapiens, UniProt P21453). In words: In vitro binding affinity towards human Sphingosine 1-phosphate receptor 1 expressed in HEK293T cells using [gamma-35S]-GTP as radioligand. Type of assay: cell-based, HEK-293T.
T3 sequence (P21453 whole entry): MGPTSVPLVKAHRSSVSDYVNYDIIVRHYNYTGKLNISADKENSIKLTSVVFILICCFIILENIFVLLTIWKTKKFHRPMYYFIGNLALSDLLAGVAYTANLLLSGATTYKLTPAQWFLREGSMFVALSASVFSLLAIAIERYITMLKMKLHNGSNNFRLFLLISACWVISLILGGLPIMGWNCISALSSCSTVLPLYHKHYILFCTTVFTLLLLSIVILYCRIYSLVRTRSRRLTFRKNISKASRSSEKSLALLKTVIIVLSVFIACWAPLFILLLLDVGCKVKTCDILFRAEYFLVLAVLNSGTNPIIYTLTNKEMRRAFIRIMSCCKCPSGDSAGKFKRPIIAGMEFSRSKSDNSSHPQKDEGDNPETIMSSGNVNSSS
The target of assay [4] is T4, Sphingosine 1-phosphate receptor 2 (Homo sapiens, UniProt O95136). Nature of the assay: In vitro binding affinity towards human Sphingosine 1-phosphate receptor 2 expressed in HEK293T cells using [gamma-35S]-GTP as radioligand; Not active. It counts as cell-based. The note with it: hek-293t.
T4 sequence (O95136 whole entry): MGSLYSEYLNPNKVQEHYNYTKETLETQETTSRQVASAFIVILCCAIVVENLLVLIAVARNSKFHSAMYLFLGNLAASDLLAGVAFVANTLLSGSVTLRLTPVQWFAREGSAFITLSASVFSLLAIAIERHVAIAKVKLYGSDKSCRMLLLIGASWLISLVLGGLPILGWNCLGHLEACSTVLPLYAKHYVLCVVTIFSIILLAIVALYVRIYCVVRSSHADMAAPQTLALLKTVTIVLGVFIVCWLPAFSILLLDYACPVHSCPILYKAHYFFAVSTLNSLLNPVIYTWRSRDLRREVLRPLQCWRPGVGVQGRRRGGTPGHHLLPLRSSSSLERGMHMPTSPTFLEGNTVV
For assay [5], the target named is Sphingosine 1-phosphate receptor 5 (Homo sapiens, UniProt Q9H228). In words: In vitro binding affinity towards human Sphingosine 1-phosphate receptor 5 expressed in HEK293T cells using [gamma-35S]-GTP as radioligand. It counts as cell-based, HEK-293T.
Chain of Sphingosine 1-phosphate receptor 5 (Q9H228 whole entry): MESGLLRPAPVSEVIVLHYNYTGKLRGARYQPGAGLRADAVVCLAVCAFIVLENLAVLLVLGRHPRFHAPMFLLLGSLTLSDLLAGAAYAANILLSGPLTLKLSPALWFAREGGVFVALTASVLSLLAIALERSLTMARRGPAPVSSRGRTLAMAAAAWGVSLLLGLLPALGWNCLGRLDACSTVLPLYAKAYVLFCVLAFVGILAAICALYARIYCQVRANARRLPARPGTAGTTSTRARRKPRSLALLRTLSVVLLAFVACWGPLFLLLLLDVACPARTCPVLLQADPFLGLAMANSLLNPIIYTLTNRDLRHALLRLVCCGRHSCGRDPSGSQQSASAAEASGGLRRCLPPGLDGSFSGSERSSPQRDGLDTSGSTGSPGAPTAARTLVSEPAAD
For assay [6], the target named is T2, Sphingosine 1-phosphate receptor 3. Nature of the assay: In vitro binding affinity towards human Sphingosine 1-phosphate receptor 3 expressed in HEK293T cells using [gamma-35S]-GTP as radioligand. It counts as cell-based, HEK-293T.
In assay [7] the target is T1, Sphingosine 1-phosphate receptor 4. Nature of the assay: In vitro binding affinity towards human Sphingosine 1-phosphate receptor 4 expressed in HEK293T cells using [gamma-35S]-GTP as radioligand (Experiment 2). It counts as cell-based, HEK-293T. The gist of the method: (§1)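 Membranes were incubated with test lipid in pH 7.5 buffer (HEPES 50 mM, NaCl 100 mM, MgCl2 5 mM) containing saponin, GDP and 0.1 nM [γ-35S]GTP for 30 min at 30 °C. Bound label was separated by GF/C filtration and counted by scintillation. EC50 is the mean of three experiments.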

For assay [8], the target named is T2, Sphingosine 1-phosphate receptor 3. In words: In vitro binding affinity towards human Sphingosine 1-phosphate receptor 3 expressed in HEK293T cells using [gamma-35S]-GTP as radioligand (Experiment 2). Type of assay: cell-based, HEK-293T. Put shortly: as §1
Assay [9] deals with T3, Sphingosine 1-phosphate receptor 1. Nature of the assay: In vitro binding affinity towards human Sphingosine 1-phosphate receptor 1 expressed in HEK293T cells using [gamma-35S]-GTP as radioligand. (Experiment 2). Type of assay: cell-based, HEK-293T. The gist of the method:
as §1

Assay [10] concerns the target T4, Sphingosine 1-phosphate receptor 2. Nature of the assay: In vitro binding affinity towards human Sphingosine 1-phosphate receptor 2 expressed in HEK293T cells using [gamma-35S]-GTP as radioligand. Type of assay: cell-based, HEK-293T.
Assay [11] has as its target T2, Sphingosine 1-phosphate receptor 3. Nature of the assay: In vitro binding affinity towards human S1P3 receptor expressed in HEK293T cells using [gamma-35S]-GTP as radioligand. It counts as cell-based, HEK-293T.

Where only a bound is given, the exact number is not on record here.

In the case of `CCCCCCc1ccc(NC(=O)[C@@H](N)COP(=O)(O)O)cc1.O=C(O)C(F)(F)F`, the 50% effective concentration (EC50) in assay [1] was 1500 nM; in assay [2] it was “Not Active”; in assay [3], 550 nM; in [4], “Not Active”; in assay [5] it was 55 nM.
Take `CCCCCCc1ccc(NC(=O)[C@H](N)COP(=O)(O)O)cc1.O=C(O)C(F)(F)F`: the EC50 was 880 nM in assay [1]; “Not Active” in [2]; 260 nM in assay [3]; “Not Active” in [4]; 43 nM in [5].
On to `CCCCCCCCCCCCc1ccc(NC(=O)[C@H](N)COP(=O)(O)O)cc1.O=C(O)C(F)(F)F`, for which the EC50 in [1] is 1400 nM; in assay [6], 740 nM; in assay [3], 130 nM; in [4], “Not Active”; in [5], 160 nM.
Turning to `CCCCCCCCCCCCC/C=C/[C@@H](O)[C@@H](N)COP(=O)(O)O`, the EC50 in assay [7] is 270 nM; in [8] it was 8.7 nM; in assay [9] it was 4.5 nM.
Consider `CCCCCCCCCCCCCCCCNC(=O)[C@@H](N)COP(=O)(O)O`, for which the EC50 in assay [10] was over 5000 nM.
As to `CCCCCCCCc1ccc(NC(=O)[C@@H](N)COP(=O)(O)O)cc1.O=C(O)C(F)(F)F`, the 50% effective concentration (EC50) in assay [3] was 82 nM; in assay [11], 1500 nM; in assay [4], “Not Active”.
In assay [5], `CCCCCCCCCCCCCCNC(=O)[C@H](N)COP(=O)(O)O` came in with a concentration for a half-maximal effect (EC50) of over 5000 nM.
As to `CCCCCCCCCCc1ccc(NC(=O)[C@H](N)COP(=O)(O)O)cc1.O=C(O)C(F)(F)F`, the EC50 in assay [1] was 450 nM; in [6], 89 nM; in [3], 8.6 nM; in assay [4], “Not Active”; in assay [5], 41 nM.
With `CCCCCCCCc1ccc(NC(=O)[C@H](N)COP(=O)(O)O)cc1.O=C(O)C(F)(F)F`, the figures for the concentration for a half-maximal effect (EC50) in assay [6], in [3] and in assay [4] were 450 nM, 58 nM and “Not Active”, respectively.
With `CCCCCCCCCCCCCCNC(=O)[C@@H](N)COP(=O)(O)O`, the EC50 turned out to be 862 nM in assay [6], 397 nM in [3], 2680 nM in assay [10] and 1610 nM in assay [5].
